From ChEMBL document CHEMBL5512642, “Novel triterpenoid pyrones, phthalimides and phthalates are selectively cytotoxic in CCRF-CEM cancer cells - Synthesis, potency, and mitochondrial mechanism of action” (Eur J Med Chem, 2024)
Calls of active or inactive are those of the source. No cut-off for these calls is given here.

What was measured:
[1] = Efflux ratio of apparent permeability across basolateral to apical side over apical to basolateral side in MDCK-MDR1 cells; type: ADME, cell-based, Canis lupus familiaris; conditions: dog
Method in brief: (§1)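 Caco-2 and MDCK-MDR1 monolayers; transport measured in both directions, apical→basolateral and basolateral→apical. Efflux ratio taken from the two directions; ER > 2 counted as active efflux. Compound recovery reported. Cell-based permeability runs done in duplicate.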

[2] = Metabolic stability in human liver microsomes assessed as compound remaining at measured at 60 mins in presence of NADPH by RF-MS analysis; type: ADME, Microsome; conditions: read-out: Stability
Method in brief: (§2)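 Human liver microsomes with NADPH cofactor to assess phase I oxidation. Compound remaining sampled at 15, 30 and 60 min; intrinsic clearance derived and categorized. Run in triplicate.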

[3] = test system: CCRF-CEM; assay: Induction of mitochondrial membrane potential loss in human CCRF-CEM cells assessed as cells with depolarized mitochondria (P2 gate) by measuring green fluorescence intensity at 5 time IC50 incubated for 24 hrs by JC-1 staining based flow cytometry (reference value: 2.1%)
[4] = test system: CCRF-CEM; assay: Induction of apoptosis in human CCRF-CEM cells assessed as necrotic cells at 5 time IC50 incubated for 24 hrs by Annexin V and propidium iodide staining based flow cytometry analysis (reference value: 0.; type: functional
[5] = Apparent permeability of the compound in human Caco-2 cells; type: ADME, cell-based; method in brief: as §1
[6] = test system: CCRF-CEM; assay: Induction of apoptosis in human CCRF-CEM cells assessed as early apoptotic cells at 1 time IC50 incubated for 24 hrs by Annexin V and propidium iodide staining based flow cytometry analysis (reference value: 1.4%); type: functional
[7] = test system: CCRF-CEM; assay: Induction of apoptosis in human CCRF-CEM cells assessed as early apoptotic cells at 5 time IC50 incubated for 24 hrs by Annexin V and propidium iodide staining based flow cytometry analysis (reference value: 1.4%); type: functional
[8] = test system: CCRF-CEM; assay: Induction of apoptosis in human CCRF-CEM cells assessed as necrotic cells at 1 time IC50 incubated for 24 hrs by Annexin V and propidium iodide staining based flow cytometry analysis (reference value: 0.1%); type: functional
[9] = Cytotoxicity against human K562-Tax cells assessed as reduction in cell viability incubated for 72 hrs by MTS assay; type: functional, cell-based
[10] = test system: CCRF-CEM; assay: Induction of apoptosis in human CCRF-CEM cells assessed as viable cells at 5 time IC50 incubated for 24 hrs by Annexin V and propidium iodide staining based flow cytometry analysis (reference value: 98%); type: functional
[11] = Plasma protein binding in human assessed as fraction bound at 10 uM by rapid equilibrium dialysis based RF-MS analysis; type: ADME, cell-free; conditions: read-out: PPB (converted)
Method in brief: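 Human plasma protein binding measured by equilibrium dialysis and reported as percent fraction bound. Run in triplicate.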

[12] = test system: HCT-116; assay: Cytotoxicity against human HCT-116 cells assessed as reduction in cell viability incubated for 72 hrs by MTS assay; type: functional, cell-based; conditions: HCT-116, 72 h
[13] = test system: HCT 116 TP53(-/-); assay: Cytotoxicity against human HCT116-p53-null cells assessed as reduction in cell viability incubated for 72 hrs by MTS assay; type: functional, cell-based
[14] = test system: U2OS; assay: Cytotoxicity against human U2OS cells assessed as reduction in cell viability incubated for 72 hrs by MTS assay; type: functional, cell-based
[15] = test system: CCRF-CEM; assay: Induction of mitochondrial membrane potential loss in human CCRF-CEM cells assessed as cells with depolarized mitochondria (P2 gate) by measuring green fluorescence intensity at 1 time IC50 incubated for 24 hrs by JC-1 staining based flow cytometry (reference value: 2.1%)
[16] = test system: CCRF-CEM; assay: Induction of apoptosis in human CCRF-CEM cells assessed as viable cells at 1 time IC50 incubated for 24 hrs by Annexin V and propidium iodide staining based flow cytometry analysis (reference value: 98%); type: functional
[17] = test system: CCRF-CEM; assay: Induction of apoptosis in human CCRF-CEM cells assessed as late apoptotic cells at 5 time IC50 incubated for 24 hrs by Annexin V and propidium iodide staining based flow cytometry analysis (reference value: 0.5%); type: functional
[18] = Metabolic stability in human liver microsomes assessed as compound remaining at measured at 15 mins in presence of NADPH by RF-MS analysis; type: ADME, Microsome; conditions: read-out: Stability; method in brief: as §2
[19] = test system: CCRF-CEM; assay: Induction of apoptosis in human CCRF-CEM cells assessed as reduction in Bcl-XL expression at 5 time of IC50 incubated for 24 hrs by Western blot analysis; type: functional, cell-based
Method in brief: (§3)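 Lysate 20 µg protein per lane on SDS-PAGE, transferred to nitrocellulose, blocked in 5% BSA/TBS-Tween. Probed overnight at 4 °C with anti-caspase-3, Bcl-2, Bcl-XL, β-actin, then HRP secondary 1 h. ECL chemiluminescence detection.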

[20] = Stability in human plasma assessed as compound remaining measured 120 mins by RF-MS analysis; type: ADME, cell-free; conditions: read-out: Stability
Method in brief: (§4)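 Compounds incubated in human plasma in vitro for up to 2 h. Percent remaining sampled at 15, 30, 60 and 120 min. Run in triplicate.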

[21] = Stability in human plasma assessed as compound remaining measured 60 mins by RF-MS analysis; type: ADME, cell-free; conditions: read-out: Stability; method in brief: as §4
[22] = Stability in human plasma assessed as compound remaining measured 30 mins by RF-MS analysis; type: ADME, cell-free; conditions: read-out: Stability; method in brief: as §4
[23] = test system: A549; assay: Cytotoxicity against human A549 cells assessed as reduction in cell viability incubated for 72 hrs by MTS assay; type: functional, cell-based; conditions: A549, 72 h
[24] = Efflux ratio of apparent permeability across basolateral to apical side over apical to basolateral side in human Caco-2 cells; type: ADME, cell-based; method in brief: as §1
[25] = Cytotoxicity against human MRC5 cells assessed as reduction in cell viability incubated for 72 hrs by MTS assay; type: toxicity, cell-based
[26] = test system: CCRF-CEM; assay: Cytotoxicity against human CCRF-CEM cells assessed as reduction in cell viability incubated for 72 hrs by MTS assay; type: functional, cell-based
[27] = test system: CCRF-CEM; assay: Induction of apoptosis in human CCRF-CEM cells assessed as reduction in caspase-3 expression at 5 time of IC50 incubated for 24 hrs by Western blot analysis; type: functional, cell-based; method in brief: as §3
[28] = Cytotoxicity against human BJ cells assessed as reduction in cell viability incubated for 72 hrs by MTS assay; type: toxicity, cell-based
[29] = Stability in human plasma assessed as compound remaining measured 15 mins by RF-MS analysis; type: ADME, cell-free; conditions: read-out: Stability; method in brief: as §4
[30] = test system: CEM-DNR; assay: Cytotoxicity against human CEM-DNR cells assessed as reduction in cell viability incubated for 72 hrs by MTS assay; type: functional, cell-based
[31] = Apparent permeability of the compound across apical to basolateral side in MDCK-MDR1 cells assessed as compound recovery at 10 uM incubated for 1 hr by RF-MS analysis; type: ADME, cell-based, Canis lupus familiaris; conditions: dog, read-out: Activity; method in brief: as §1
[32] = test system: CCRF-CEM; assay: Induction of apoptosis in human CCRF-CEM cells assessed as late apoptotic cells at 1 time IC50 incubated for 24 hrs by Annexin V and propidium iodide staining based flow cytometry analysis (reference value: 0.5%); type: functional
[33] = Apparent permeability of the compound across apical to basolateral side in human Caco-2 cells assessed as compound recovery; type: ADME, cell-based; conditions: read-out: Activity; method in brief: as §1
[34] = test system: CCRF-CEM; assay: Induction of apoptosis in human CCRF-CEM cells assessed as reduction in Bcl-2 expression at 5 time of IC50 incubated for 24 hrs by Western blot analysis; type: functional, cell-based; method in brief: as §3
[35] = Metabolic stability in human liver microsomes assessed as compound remaining at measured at 30 mins in presence of NADPH by RF-MS analysis; type: ADME, Microsome; conditions: read-out: Stability; method in brief: as §2
[36] = Apparent permeability of the compound in MDCK-MDR1 cells at 10 uM incubated for 1 hr by RF-MS analysis; type: ADME, cell-based, Canis lupus familiaris; conditions: dog; method in brief: as §1
[37] = test system: K562; assay: Cytotoxicity against human K562 cells assessed as reduction in cell viability incubated for 72 hrs by MTS assay; type: functional, cell-based; conditions: K562, 72 h
[38] = test system: CCRF-CEM; assay: Antimitotic activity against human CCRF-CEM cells assessed as decrease in cell division at 5 times of IC50; type: functional, cell-based
Method in brief: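 Mitotic fraction scored with the pH3 Ser10 marker and DNA synthesis with BrdU incorporation. For transcription, cells received a short BrU pulse after the 24 h pre-incubation. Read by flow cytometry against untreated cells.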

Row | efflux ratio [1] | remaining at 1 h [2] | Papp [5] | fraction unbound at 10 µM [11] | remaining at 0.25 h [18] | remaining at 2 h [20] | Structure (SMILES) | Activity [3] | Activity [4] | Activity [6] | Activity [7] | Activity [8] | IC50 [9] | Activity [10] | IC50 [12] | IC50 [13] | IC50 [14] | Activity [15] | Activity [16] | Activity [17] | Activity [19] | also measured
1 | 8.17 | 45% | 0.12 ×10⁻⁶ cm/s | 0.292 | 82% | 94.2% | C[C@H]1[C@H](C)CC[C@]2(C(=O)O)CC[C@]3(C)C(=CC[C@@H]4[C@@]5(C)CC6=C(C7C(=O)N(c8ccccc8)C(=O)C7C=C6C(F)(F)F)C(C)(C)[C@@H]5CC[C@]43C)[C@H]12 (some centres undefined) | 11.8% | 0% | 3.6% | 10.9% | 0% | 23 µM | 82.2% | 13 µM | 12 µM | 19 µM | 0.6% | 93.6% | 6.9% | Active | remaining at 1 h [21]: 102%; remaining at 0.5 h [22]: 99.6%; IC50 [23]: 18 µM; efflux ratio [24]: 41.8; IC50 at 72 h [25]: > 50 µM; IC50 [26]: 4.3 µM; Activity [27]: Active; IC50 at 72 h [28]: 10 µM; remaining at 0.25 h [29]: 102%; IC50 [30]: > 50 µM; recovery at 1 h, 10 µM [31]: 60.5%; Activity [32]: 2.8%; recovery [33]: 69.2%; Activity [34]: Active; remaining at 0.5 h [35]: 64%; Papp at 1 h, 10 µM [36]: 0.33 ×10⁻⁶ cm/s; IC50 [37]: 21 µM
2 | 6.95 | 76% | 1.73 ×10⁻⁶ cm/s | 0.184 | 91% | 93.8% | C=C(C)[C@@H]1CC[C@]2(C(=O)O)CC[C@]3(C)[C@H](CC[C@@H]4[C@@]5(C)Cc6c(C(F)(F)F)cc(C(=O)OC)c(C(=O)OC)c6C(C)(C)[C@@H]5CC[C@]43C)[C@@H]12 | 38.1% | 0% | 4.3% | 8.5% | 0% | > 50 µM | 87.3% | 23 µM | 13 µM | 17 µM | 2.4% | 92.9% | 4.2% | Active | remaining at 1 h [21]: 96.2%; remaining at 0.5 h [22]: 96.7%; IC50 [23]: 18 µM; efflux ratio [24]: 5.62; IC50 at 72 h [25]: > 50 µM; IC50 [26]: 3.8 µM; Activity [38]: Active; IC50 at 72 h [28]: > 50 µM; remaining at 0.25 h [29]: 103%; IC50 [30]: > 50 µM; recovery at 1 h, 10 µM [31]: 71.2%; Activity [32]: 2.8%; recovery [33]: 75.8%; Activity [34]: Active; remaining at 0.5 h [35]: 102%; Papp at 1 h, 10 µM [36]: 4.46 ×10⁻⁶ cm/s; IC50 [37]: 18 µM
